Results collected from several papers.
Compare with care: the assays were run in different laboratories.
Cell line: A549
Effect on: cell growth or viability

Structure (SMILES) | assay | conditions | IC50
O=C(Nc1ccc(-c2ccc3ncn(Cc4ccccc4)c(=O)c3c2)cn1)C1CCC1 | CCK-8 | 72 h | > 10 µM
O=C(NO)Nc1nc2ccc(Br)cc2c(=O)n1-c1ccccc1 | MTT | 48 h | 28 µM
CCCn1cnc2ccc(-c3ccc(NC(=O)CC4CCC4)nc3)cc2c1=O | CCK-8 | 72 h | > 10 µM
COc1cccc(NC(=S)N/N=C/c2cccc3cc4ccccc4nc23)c1 | MTT | 48 h | > 50 µM
C#Cc1cccc(Nc2ncnc3cc(OCCOC)c(OCCOC)cc23)c1 | MTT | 48 h | 17.3 µM
O=C(Nc1cccc(F)c1)Nc1nc2cc(-c3ccc4ncn(Cc5ccccc5)c(=O)c4c3)ccc2s1 | MTT | 72 h | 3.49 µM
CC(C)Cc1ccc([C@H](C)C(=O)O)cc1 | SRB | 72 h | 349 µM
CCCn1cnc2ccc(-c3ccc(N4CCCCC4=O)nc3)cc2c1=O | CCK-8 | 72 h | > 10 µM
CC(C)[C@@H]1NC(=O)[C@@H](CCCNC(=N)N)NC(=O)[C@H]([C@@H](C)O)NC(=O)[C@@H](CCCN)NC(=O)[C@H](Cc2ccccc2)NC(=O)[C@@H](Cc2ccccc2)NC1=O | ATP luminescence | 72 h | > 100 µM
CCCCNC(=O)Nc1nc2cc(-c3ccc4ncn(Cc5ccccc5)c(=O)c4c3)ccc2s1 | MTT | 72 h | 6.27 µM
O=C(C=Cc1ccc(OCCCCOc2ccc(C=CC(=O)c3cccs3)cc2)cc1)c1cccs1 | MTT | 48 h | 232 µM
COc1cccc(NC(=O)Nc2nc3cc(-c4ccc5ncn(CCN6CCOCC6)c(=O)c5c4)ccc3s2)c1 | MTT | 72 h | 1.14 µM
CCCn1cnc2ccc(-c3ccc(NC(=O)CC(C)CC)nc3)cc2c1=O (centres unmarked) | CCK-8 | 72 h | 1.49 µM
NNc1nc2ccc(Br)cc2c(=O)n1-c1ccc(F)cc1 | MTT | 48 h | 63.9 µM
N=C(N)c1ccc(OCCCCCOc2ccc(C(=N)N)cc2)cc1 | ATP luminescence | 72 h | 12.8 µM
Cc1cc(NS(=O)(=O)c2ccc(NC(=O)/C(C#N)=C/c3ccc(N4CCCC4)cc3)cc2)no1 | MTT | 48 h | 180 µM
O=C(N[C@@H](CSCc1ccccc1)C(=O)NO)c1ccccc1 | MTT | 48 h | 201 µM
CC(C)NC(=O)Nc1nc2cc(-c3ccc4ncn(Cc5ccccc5)c(=O)c4c3)ccc2s1 | MTT | 72 h | > 20 µM
Cc1cccc(NC(=O)Cn2cc(COc3ncnc4[nH]cnc34)nn2)c1 | MTT |  | > 100 µM
CCCCC(=O)Nc1ccc(-c2ccc3ncn(C4CC4)c(=O)c3c2)cn1 | CCK-8 | 72 h | > 10 µM
C(=N\Nc1cc(N/N=C/c2ccc3ccccc3n2)nc(-c2ccccc2)n1)/c1ccc2ccccc2n1 | MTT | 48 h | 7.32 µM
CC(=O)O[C@@]12CO[C@@H]1C[C@H](O)[C@@]1(C)C(=O)[C@H](O)C3=C(C)[C@@H](OC(=O)[C@H](O)[C@@H](NC(=O)OC(C)(C)C)c4ccccc4)C[C@@](O)([C@@H](OC(=O)c4ccccc4)[C@H]21)C3(C)C | MTT | 24 h | > 60 µg/mL

Structure (SMILES) | assay | conditions | IC50
COc1cccc(CNc2ccc(C(=O)O)cc2)c1 | resazurin | 72 h | > 100 µM
O=C1/C(=C/c2ccc3ccccc3c2O)NC(=S)N1c1ccccc1 | MTT |  | 5.2 µg/mL
NNc1nc2ccc(Br)cc2c(=O)n1-c1ccc(Cl)cc1 | MTT | 48 h | 79.2 µM
COc1ccc(C(=O)Nc2nc3cc(-c4ccc5ncn(Cc6ccccc6)c(=O)c5c4)ccc3s2)cc1 | MTT | 72 h | > 20 µM
C/C(=N\C(=S)/N=C(\C)c1c(O)c2ccccc2oc1=O)c1c(O)c2ccccc2oc1=O | MTT | 48 h | 6.66 µM
CCCCn1cnc2ccc(-c3ccc(NC(=O)Nc4ccc(CC)cc4)nc3)cc2c1=O | CCK-8 | 72 h | > 10 µM
OC1CCN(c2ccc(/C=N/NC(=S)Nc3cccc(Cl)c3Cl)cc2)CC1 | MTT | 24 h | 0.58 µM
NS(=O)(=O)c1ccc(-n2nc(C(=O)NN=Cc3ccc(O)cc3)cc2-c2ccccc2)cc1 | fluorescence | 48 h | 7.9 µM
CCCCn1cnc2ccc(-c3ccc(NC(C)=O)nc3)cc2c1=O | CCK-8 | 72 h | > 10 µM
NS(=O)(=O)c1ccc(-n2nc(C(=O)NN3C(=O)c4ccccc4C3=O)cc2-c2ccccc2)cc1 | fluorescence | 48 h | 33.5 µM
OC1CCN(c2ccc(/C=N/NC(=S)NCc3ccc(Cl)cc3)cc2)CC1 | MTT | 24 h | 1.46 µM
COc1cccc(CNc2ccc(C(=O)O)cc2)c1O | resazurin | 72 h | > 100 µM
Cc1ccccc1NC(=O)Nc1ccc(-c2ccc3ncn(Cc4ccccc4)c(=O)c3c2)cn1 | CCK-8 | 72 h | 0.98 µM
OC1CCN(c2ccc(/C=N/NC(=S)Nc3ccc(Cl)cc3)cc2)CC1 | MTT | 24 h | 2.92 µM
COc1ccc(NC(=S)N/N=C/c2cccc3cc4ccccc4nc23)cc1 | MTT | 48 h | 17.8 µM
C/C(=N\c1nc(N)nc(/N=C(\C)c2c(O)c3ccccc3oc2=O)n1)c1c(O)c2ccccc2oc1=O | MTT | 48 h | 5.58 µM
O=C(Nc1ccc(F)cc1)Nc1nc2cc(-c3ccc4ncn(CC5CC5)c(=O)c4c3)ccc2s1 | MTT | 72 h | 2.48 µM
CCCc1cc2cc(-n3nc(C)c4c3CC(C)(C)CC4=O)cc(N3CCC(O)CC3)c2c(=O)[nH]1 | MTS |  | 7.38 µM
O=C(Nc1ccc(F)cc1)Nc1nc2cc(-c3ccc4ncn(CC(=O)N5CCOCC5)c(=O)c4c3)ccc2s1 | MTT | 72 h | > 20 µM
O=C(O)c1ccc(NCc2cc(Br)ccc2O)cc1 | resazurin | 72 h | > 100 µM
CCCCn1cnc2ccc(-c3ccc4sc(NC(=O)Nc5ccc(F)cc5)nc4c3)cc2c1=O | MTT | 72 h | 1.27 µM
COc1ccccc1CNc1ccc(C(=O)O)cc1 | resazurin | 72 h | > 100 µM
